Assay: Toxicity liver stage against HepG2, at 10uM
Assay type: cell-based
Set-up: test concentration 10 uM, cell line HepG2-A16-CD81EGFP
Conditions: human, HepG2-A16-CD81EGFP cells; read-out: INHIBITION
In short: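 Uninfected HepG2-A16-CD81EGFP cells, 3 × 10^3 per well, 1536-well, plated on prespotted compound at 10 μM final, parasite-free screening media added to match infected plates; puromycin 10 μM positive, DMSO 0.5% negative; run in parallel with 48 h PbLuc assay at 37 °C, 5% CO2; viability by CellTiter-Glo luminescence, normalized to controls.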

Cn1c(C(=O)NCC2(N)CCCC2)cc2ccccc21
cytotoxicity at 10 µM: 7.8%

O=C(Nc1ccc2c(c1)OCO2)N1CCN(CCn2cccn2)CC1
cytotoxicity at 10 µM: 0.741%

CCOCC(=O)N1CCC(CSCc2ccco2)CC1
cytotoxicity at 10 µM: -7.36%

CC(=O)NCC(=O)N1CCC2(CC1)NC(=O)CC2c1cnn(C)c1 (stereo not given)
cytotoxicity at 10 µM: -0.113%

OCCN1CCCC(c2cccc(-c3ccccc3F)n2)C1 (stereo not given)
cytotoxicity at 10 µM: 5.68%

CC(=O)Nc1cccc([C@H]2C[C@@H](NC(C)=O)CCO2)c1
cytotoxicity at 10 µM: -0.825%

Cc1cnc(CCNC(=O)NCCc2ccc(O)cc2)s1
cytotoxicity at 10 µM: -0.276%

COc1cc(C)sc1C(=O)NCCNc1ccccc1
cytotoxicity at 10 µM: -7.64%

CN(Cc1ccc2c(c1)OCCO2)Cn1nc(C(C)(C)C)ccc1=O
cytotoxicity at 10 µM: -12.4%

CCc1nn(C)c2[nH]nc(NC(=O)c3cccnc3OC)c12
cytotoxicity at 10 µM: -8.98%

CCN(CC)S(=O)(=O)N1CCCC1C(=O)N1CCSCC1 (stereo not given)
cytotoxicity at 10 µM: -4.71%

CSc1ccc(OC(C)C(=O)Nc2cc(C)n[nH]2)cc1 (stereo not given)
cytotoxicity at 10 µM: 8.64%

Cc1occc1C(=O)N1C[C@@H]2CCCO[C@@H]2[C@H](NS(C)(=O)=O)C1
cytotoxicity at 10 µM: -95.3%

O=C(C1CC=CC1)N1CC[C@@H](O)[C@H]1Cc1cccnc1
cytotoxicity at 10 µM: -99.4%

Cn1cc(CN2CCCC(CCc3ccccc3C(F)(F)F)C2)cn1 (stereo not given)
cytotoxicity at 10 µM: -4.24%

COc1cccc(C(=O)C2CCCN(c3nccc(N)n3)C2)c1 (stereo not given)
cytotoxicity at 10 µM: -1.82%

COc1cc(N(C)Cc2noc(CC(C)C)n2)ncn1
cytotoxicity at 10 µM: -0.71%

Cc1nccn1-c1ccc(N2CCC(N[C@H](C)C(C)C)CC2)cc1
cytotoxicity at 10 µM: -6.39%

CC(=O)NCC(=O)N1CCc2[nH]c(-c3ccccc3)nc2C1
cytotoxicity at 10 µM: -0.591%

Cc1c(C(C)NCc2cnn(C)c2)cnn1-c1ccccc1 (stereo not given)
cytotoxicity at 10 µM: -5.78%

COCCN1CCN(Cc2cccnc2)[C@H]2CS(=O)(=O)C[C@H]21
cytotoxicity at 10 µM: 6.03%

Cc1ccccc1N1CCN(C(=O)c2cnc(C3CC3)nc2)C(C)C1 (stereo not given)
cytotoxicity at 10 µM: 2.09%

Cn1cc(CN2CCCC(CCc3ccc(F)cc3F)C2)cn1 (stereo not given)
cytotoxicity at 10 µM: -10.4%

CS(=O)(=O)NCCC1CCCN(Cc2ccccc2F)C1 (stereo not given)
cytotoxicity at 10 µM: -1.25%

COc1ccc(C(C(=O)O)N2CCN(C3CCCC3)CC2)cc1C (stereo not given)
cytotoxicity at 10 µM: -8.77%

COc1ccc(NC(=O)CCC2CCCN(S(=O)(=O)C3CC3)C2)cc1Cl (stereo not given)
cytotoxicity at 10 µM: 11.3%

Cc1noc(CNc2ccc(C(=O)N3CCCC(C)C3)cc2C)n1 (stereo not given)
cytotoxicity at 10 µM: -4.07%

COc1c(CNC2CCCN(c3ncccn3)C2)c(C(C)C)nn1C (stereo not given)
cytotoxicity at 10 µM: -9.94%

CN(CC(=O)Nc1cccnc1)C1CCCN(c2cccnn2)C1 (stereo not given)
cytotoxicity at 10 µM: -2.42%

CCCN1CCC(CNC(=O)C2(c3ccccc3)CCC2)C1 (stereo not given)
cytotoxicity at 10 µM: -6.29%

CC1CCN(S(=O)(=O)NCc2ccccc2Cn2cccn2)CC1
cytotoxicity at 10 µM: 7.4%

Cc1nc(CN2CCN(C(=O)CCc3ccco3)CC2)cs1
cytotoxicity at 10 µM: -4.39%

COc1ccc(F)cc1CN1CCCC1Cn1nc(C)nc1C (stereo not given)
cytotoxicity at 10 µM: -2.41%

CCc1nc(C2CCCN(C(=O)c3ccc(O)nc3)C2)no1 (stereo not given)
cytotoxicity at 10 µM: -11.7%

COc1ccc(CC(=O)N2CCCC2Cn2cc(C)cn2)c(OC)c1 (stereo not given)
cytotoxicity at 10 µM: -18%

Cc1nc(CN2CCCN(C(=O)COCC3CC3)CC2)cs1
cytotoxicity at 10 µM: -11%

Cc1cnc(C(=O)N2CCCC(n3ccnc3C)C2)cn1 (stereo not given)
cytotoxicity at 10 µM: -10.8%

O=C(NCCCN1CCc2ccccc2C1)c1cccnc1O
cytotoxicity at 10 µM: -3.49%

O=C(Cc1csc(-c2ccco2)n1)N1CCN(c2cnccn2)CC1
cytotoxicity at 10 µM: 0.0241%

CC(=O)N(Cc1noc(C)n1)C1CCN(Cc2ccccc2C#N)C1 (stereo not given)
cytotoxicity at 10 µM: -1.76%

CC(Cn1cccn1)NC(=O)CCc1ccc(S(N)(=O)=O)cc1 (stereo not given)
cytotoxicity at 10 µM: -2.02%

CC(C)c1nc2n(n1)CC(NCc1nc(-c3cccnc3)no1)CC2 (stereo not given)
cytotoxicity at 10 µM: 4.04%

CCN1C[C@H]2C3(CCN(C(=O)NC(C)C)CC3)CC[C@@]2(C(=O)NC)C1
cytotoxicity at 10 µM: -106%

COc1cccc(CN2C[C@@H]3COC[C@]3(CNC(=O)C3CC3)C2)c1
cytotoxicity at 10 µM: -99%

CCC(=O)N1CCN(CCn2cccn2)c2ncccc2C1
cytotoxicity at 10 µM: -106%
